Rows were chosen to be rich in hits. Some 1.3% of all compounds tested hit in one or more screens of this group.
FN deposition inh = fibronectin deposition inhibition. AH1F fibroblasts, Alexa488-fibronectin deposition fluorescence, overnight. actives 0.086% (n = 350,000). inhibition, % at 12.6 µM;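 active = mean inhibition across replicates of 30% or more, regardless of how many single replicates reach that level; inconclusive = mean under 30% yet at least half of replicates reach 30%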;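 also: positive control wells lacked labelled fibronectin entirely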
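Assay system: AH1F fibroblast monolayer, labelled fibronectin deposition. Amount: 10000 cells per well. Also added: labelled fibronectin 24 nM. Compound: single-point pinned compound. Incubation: cell attachment 1 h, compound and FN exposure overnight. Detection: fluorescence after three HBSS washes, excitation 485 nm, emission 525 nm. Read-out: inhibition of fibronectin deposition signal.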
RAD52 inh = blocks human RAD52 DNA annealing. actives 0.46% (n = 360,000). recombinant RAD52 DNA annealing, FRET fluorescence. P43351. AID 651710. inhibition, % at 18.7 µM;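 active = every replicate showing at least 50% inhibition; inconclusive = mean inhibition at least 50% but not in every replicate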
PAX8 inh HTS = inhibitors of PAX8 transcriptional activity in RMG-I cells; inhibition, % at 12.6 µM; actives 1.2% (n = 360,000); RMG-I TPO-luciferase reporter, SteadyGlo, 24 h; AID 652154;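 active = mean replicate inhibition at least 60% with every replicate also reaching 60%; inconclusive = only one of the two criteria is met; inactive = mean below 60% and not all replicates reaching 60%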;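 also: luciferase light reporting Pax8 driven TPO promoter activity; plate controls were median of neutral control wells for no effect and mitoxantrone controls for full effect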
RAD54 branch = blocks human RAD54 Holliday junction branch migration | Q92698 | FAM/BHQ fluorescence | inhibition, % at 10.4 µM | actives 0.14% (n = 360,000) | AID 602329;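 active = mean normalized replicate activity at least 40 and at least half of replicates scoring 40 or more; inconclusive = only one of the two criteria met; inactive = mean below 40 and under half of replicates reaching 40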;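 also: 0% = median of neutral control wells and 100% = median of positive control wells; inhibitors cause a drop in the FAM fluorescence signal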
Target sequence (Q92698 whole entry, looked up): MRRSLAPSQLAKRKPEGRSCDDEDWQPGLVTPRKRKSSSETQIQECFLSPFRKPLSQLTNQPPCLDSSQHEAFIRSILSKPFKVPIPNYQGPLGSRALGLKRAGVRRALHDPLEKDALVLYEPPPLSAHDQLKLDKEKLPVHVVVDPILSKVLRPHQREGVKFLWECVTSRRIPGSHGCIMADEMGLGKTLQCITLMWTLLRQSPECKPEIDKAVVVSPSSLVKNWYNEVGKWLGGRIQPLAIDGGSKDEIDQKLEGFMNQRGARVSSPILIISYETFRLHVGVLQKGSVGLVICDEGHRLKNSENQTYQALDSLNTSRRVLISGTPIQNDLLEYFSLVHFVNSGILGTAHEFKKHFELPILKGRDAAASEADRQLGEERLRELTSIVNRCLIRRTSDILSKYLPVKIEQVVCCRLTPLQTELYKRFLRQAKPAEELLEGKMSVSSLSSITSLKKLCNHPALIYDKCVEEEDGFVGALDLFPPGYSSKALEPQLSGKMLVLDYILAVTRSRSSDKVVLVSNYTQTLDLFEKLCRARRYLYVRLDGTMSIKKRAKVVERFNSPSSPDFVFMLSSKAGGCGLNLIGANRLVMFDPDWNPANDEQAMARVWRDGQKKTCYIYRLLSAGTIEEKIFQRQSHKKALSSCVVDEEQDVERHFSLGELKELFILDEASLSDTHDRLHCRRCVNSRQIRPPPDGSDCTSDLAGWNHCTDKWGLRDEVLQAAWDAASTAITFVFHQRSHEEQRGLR
An asterisk follows results filed as active; i = inactive; ? = inconclusive; . = no result shown; ! = not confirmed by another sample.

SMILES	FN deposition inh	RAD52 inh	PAX8 inh HTS	RAD54 branch
C/C(=N/NC(=O)CN1CCN(S(=O)(=O)c2ccc(Br)cc2)CC1)c1ccco1	5.1	.	23.1	.
COc1ccc(OCCNC(=O)/C=C/c2ccc([N+](=O)[O-])cc2)cc1	-0.6	-11.5	107.3*	-2.3
CC(Oc1ccc(F)cc1)C(=O)Nc1nc(-c2ccccn2)cs1 (centres undefined)	10.9	-9.1	68.6*	-3.2
O=C(NCc1ccc(Cl)cc1)C(=O)NCC1OCCN1C(=O)c1ccc(Cl)cc1 (centres undefined)	11.7	-8.7	13.0	.
CC(=O)N1[C@@H]2Cn3c(ccc(-c4ccccc4)c3=O)[C@H]1[C@@H](C(=O)N1CCCCC1)[C@@H]2CO	.	58.9*	-7.6	5.8
CNC(=S)NCc1ccc(OC)cc1	-1.0	-7.2	4.1	.
COC(=O)c1c(NC(=O)C(C)(C)C)sc2c1C(C(=O)OC)CC2 (centres undefined)	1.6	.	-5.4	-1.4
COc1ccc(OC)c(C(=O)/C=C/c2cccnc2)c1	-0.4	-1.6	71.7*	3.8
C[C@@H]1CCCCO[C@H](CN(C)Cc2ccc(C(=O)O)cc2)[C@H](C)CN([C@H](C)CO)C(=O)c2cc(NC(=O)Nc3ccc(C(F)(F)F)cc3)ccc2O1	.	5.2	-4.4	2.6
CC(CN1CCN(CCOCCO)CC1)CN1c2ccccc2Sc2ccc(Cl)cc21 (centres undefined)	-4.4	11.8	6.4	11.6
CC(C)CC1C(=O)N(Cc2cn(CC3CCCCC3)nn2)CCS(=O)(=O)N1Cc1ccc(-c2ccc(Cl)c(Cl)c2)cc1 (centres undefined)	-4.4	-24.0	-3.3	0.9
C[C@H](CO)N1C[C@H](C)[C@@H](CN(C)C(=O)CN(C)C)Oc2cc(C#Cc3ccc(F)cc3)ccc2S1(=O)=O	-1.5	52.0*	.	3.0
O=C1NCCCC2c3c(cc(Br)c(O)c3Br)OC12N1CCCCC1 (centres undefined)	.	.	.	-5.6
C#CCOCCOCCOCCNc1nc(N2CCN(C(=O)[C@H](CCCCN)n3cc([C@@H](N)C(C)CC)nn3)CC2)nc(N2CCN(C(=O)[C@H](Cc3cc4ccccc4[nH]3)n3cc([C@@H](N)CC(C)C)nn3)CC2)n1 (some centres undefined)	.	.	.	59.6*
OC(COc1ccccc1)CN1CCN(CC(O)COc2ccccc2)CC1 (centres undefined)	10.0	-12.7	14.8	.
C#CCN(C[C@@H]1[C@@H](OC(=O)NC2CCCC2)[C@@H](OC(=O)NC2CCCC2)CN(C(=O)OC(C)C)N1C(=O)OC(C)C)S(=O)(=O)c1ccc(C)cc1	5.8	4.6	79.2*	-0.3
Cc1ccccc1-c1ccc([C@@H]2[C@H]3CN(C(=O)c4cccnc4)CCCCN3[C@H]2CO)cc1	.	-5.0	-2.3	-10.2
COc1ccc(NC(=O)c2cc(-c3cc(F)ccc3OC(C)C)n[nH]2)c(OC)c1	-5.1	1.8	4.9	0.4
COc1cccc(NC(=O)Nc2nc(-c3ccc(OC)c(OC)c3)cs2)c1	28.0	-3.9	104.5*	-1.0
COc1ccc2[nH]cc(CCNC(=O)c3ccc([N+](=O)[O-])cc3)c2c1	3.3	-13.1	-0.7	.
Cc1ccccc1-c1cc2nc(NCCCN(C)C)n(C)c(=O)c2s1	2.7	25.0	20.3	11.9
Nc1nc(=S)c2[nH]c(=S)[nH]c2[nH]1	3.4	-5.1	11.3	3.7
CCN(CC)c1ccc(/C=C/c2cccc[n+]2C)c(OC)c1	-94.2	i	95.2*	-333.4
C[C@@H]1CCCCO[C@H](CN(C)C(=O)Nc2cccc3ccccc23)[C@@H](C)CN([C@H](C)CO)C(=O)c2cc(NS(=O)(=O)c3ccc(Cl)cc3)ccc2O1	0.9	-20.9	6.6	-3.8
COc1ccc(OC)c(-c2nnc3n2N=C(c2ccc(OC)c(OC4CCOC4)c2)CS3)c1 (centres undefined)	2.4	-6.0	96.8*	-3.4
SMILES	FN deposition inh	RAD52 inh	PAX8 inh HTS	RAD54 branch
C[C@H](CO)N1C[C@H](C)[C@@H](CN(C)C(=O)Nc2cccc3ccccc23)OCCCC[C@H](C)Oc2ccc(NC(=O)c3ccncc3)cc2C1=O	.	-3.4	81.7*	-10.4
COCC(=O)N1C[C@H](C)[C@H](OC)CN(C)C(=O)c2cc(NC(=O)c3ccc(F)cc3)ccc2OC[C@@H]1C	13.2	-5.3	.	-0.9
Cc1ccc2c(c1)NC(=O)C(CC(=O)NCCCN1CCN(c3cc(Cl)ccc3C)CC1)O2 (centres undefined)	-3.8	-3.2	28.0	-7.5
COc1ccc(NC(=O)N(C)C[C@H]2Oc3ccc(NC(=O)Nc4cccc5ccccc45)cc3C(=O)N([C@@H](C)CO)C[C@H]2C)cc1	4.6	-3.1	.	4.3
Cc1ccc(C)c(Oc2cc(NC(=O)CCCn3nc(C)c([N+](=O)[O-])c3C)cc([N+](=O)[O-])c2)c1	-21.8	-19.7	6.6	.
CCCCN(C(=O)c1ccc(S(=O)(=O)N(C)C)cc1)c1ccccc1	-1.8	-0.4	2.2	-14.4
Cn1ncc2cc(NC(=S)NC(=O)c3ccccc3)ccc21	-3.6	.	.	2.3
C[C@@H]1CN([C@@H](C)CO)C(=O)Cc2cc(N(C)C)ccc2O[C@@H]1CN(C)Cc1ccc(C(=O)Nc2ccccc2N)cc1	-17.9	7.8	75.8*	-0.2
CCN(c1cccc(C)c1)S(=O)(=O)c1ccc(OC)c([N+](=O)[O-])c1	3.4	-11.4	11.3	-0.6
O=C(Nc1ccccc1F)N1C[C@@H]2N[C@H](C1)C2c1ccc(/C=C/c2ccccc2)cc1 (some centres undefined)	8.9	69.1*	-51.3	.
COc1ccc(C#Cc2ccc3c(c2)[C@H]2[C@H](CCN2S(=O)(=O)c2cccc(OC)c2)[C@H](CO)N3C)cc1	-15.4	62.1*	26.1	7.7
O=C(C1CCC(CNS(=O)(=O)c2cccs2)CC1)N1CCN(c2ccc(Cl)cc2)CC1 (centres undefined)	-13.5	-18.4	68.1*	-13.2
C[C@@H]1CCCCO[C@H](CN(C)C)[C@H](C)CN([C@@H](C)CO)C(=O)c2cc(NS(=O)(=O)c3ccc(Cl)cc3)ccc2O1	.	.	97.5*	.
COc1ccc(S(=O)(=O)Nc2ccc3c(c2)CC(=O)N([C@@H](C)CO)C[C@H](C)[C@@H](CN(C)Cc2ccc(C(F)(F)F)cc2)O3)cc1	-12.9	13.8	83.0*	7.8
O=C1CCCC(O)=C1N=Nc1c(Cl)cc(C(F)(F)F)cc1Cl	-1.8	-12.2	5.2	-0.4
COc1ccc(S(=O)(=O)Nc2ccc3c(c2)C(=O)N([C@@H](C)CO)C[C@H](C)[C@@H](CN(C)Cc2ccc(C(F)(F)F)cc2)OCCCC[C@@H](C)O3)cc1	-20.2	16.6	110.4*	-0.2
C[C@@H]1CCCCO[C@@H](CN(C)S(=O)(=O)c2ccc(Cl)cc2)[C@H](C)CN([C@H](C)CO)C(=O)c2cc(NS(=O)(=O)c3ccc(F)cc3)ccc2O1	-2.8	-2.5	80.7*	-13.8
CCc1ccc(CNC(=O)C2CCCN(c3nnc(C)c4c(C)n(-c5ccccc5)nc34)C2)cc1 (centres undefined)	-22.9	-444.1	89.5*	-3.8
CC(C)(C)C(=O)/C(C#N)=C/c1cccs1	6.8	-6.6	-4.5	.
